Experimental data published in ChEMBL document CHEMBL1142960, “Synthesis and structure-activity relationships for 2,4-dinitrobenzamide-5-mustards as prodrugs for the Escherichia coli nfsB nitroreductase in gene therapy” (J Med Chem, 2007).
Converted amounts (≈) assume the structure as drawn.

Legend:
[1] = Partition coefficient at pH 7.4 by shake-flask method; assay type: physicochemical; settings: octanol/water
Procedure, shortened: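 Octanol-water partition coefficient by shake-flask at pH 7.4, reported with SEM.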

V79 [2] = test: Antiproliferative activity against chinese hamster wild-type V79 NTR-ve cells after 18 hrs; assay type: functional, cell-based; settings: Cricetulus griseus, V79, 18 h
V79 [3] = test: Antiproliferative activity against chinese hamster V79 NTRpuro cells after 18 hrs; assay type: functional, cell-based; settings: Cricetulus griseus, V79, 18 h
V79 [4] = test: Selectivity ratio of IC50 for V79 NTR-ve cells to IC50 for V79 NTRpuro cells; assay type: functional, Cricetulus griseus
EMT6 [5] = test: Antiproliferative activity against mouse wild type EMT6 NTR-ve cells after 18 hrs; assay type: functional, cell-based; settings: EMT6, 18 h
EMT6 [6] = test: Antiproliferative activity against mouse EMT6 NTRpuro cells after 18 hrs; assay type: functional, cell-based; settings: EMT6, 18 h
EMT6 [7] = test: Selectivity ratio of IC50 for EMT6 NTR-ve cells to IC50 forEMT6 NTRpuro cells; assay type: functional, Mus musculus
WiDr [8] = test: Antiproliferative activity against human wild type WiDr NTR-ve cells after 18 hrs; assay type: functional, cell-based
WiDr [9] = test: Antiproliferative activity against human WiDr NTRneo cells after 18 hrs; assay type: functional, cell-based
WiDr [10] = test: Selectivity ratio of IC50 for WiDr NTR-ve cells to IC50 for WiDr NTRneo cells; assay type: functional, Homo sapiens
[11] = Antiproliferative activity against human wild type Skov3 NTR-ve cells after 18 hrs; assay type: functional, cell-based
V79 [12] = test: Clonogenic survival of V79 NTRoua cells after 5 hrs by MCL assay; assay type: functional, Cricetulus griseus
[13] = Antiproliferative activity against human Skov3 NTRneo cells after 18 hrs; assay type: functional, cell-based; settings: SK-OV-3, 18 h
[14] = Selectivity ratio of IC50 for Skov3 NTR-ve cells to IC50 for Skov3 NTRneo cells; assay type: functional, Homo sapiens
V79 [15] = test: Clonogenic survival of 3% V79 NTRpuro cells in co-cultures with 97% V79 NTRoua after 5 hrs by MCL assay; assay type: functional, Cricetulus griseus
Procedure, shortened: (§1)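 Multicellular layer cocultures of 3% V79-NTRpuro activators and 97% V79oua NTR-ve targets (ouabain-resistant), exposed to prodrug for 5 h. MCLs were then trypsin-dissociated and plated in ouabain or puromycin selective media for clonogenic survival. C10 (10% survival) interpolated for activators and targets; AC/TC ratio derived. Mean with SEM or range over independent experiments.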

V79 [16] = test: Clonogenic survival of 97% V79 NTRoua cells in co-cultures with 3% V79 NTRpuro cells after 5 hrs by MCL assay; assay type: functional, Cricetulus griseus; procedure, shortened: as §1
[17] = Toxicity in ip dosed CD1 nude mouse in DMSO/PEG; assay type: organism-based; settings: in vivo
Procedure, shortened: (§2)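 Maximum tolerated dose (MTD) determined in CD-1 nude mice after a single i.p. injection of prodrug, given in the vehicle named in each line.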

[18] = Toxicity in ip dosed CD1 nude mouse in DMSO; assay type: organism-based; settings: in vivo; procedure, shortened: as §2
EMT6 [19] = test: Antitumor activity against mixed mouse EMT6/EMT6 NTRpuro cells injected in CD1 nude mouse assessed as cell kill at 562 umol/kg, ip in DMSO/PEG after 18 hrs; assay type: functional
WiDr [20] = test: Antitumor activity against human 10% WiDr NTRneo/ 90% WiDr tumor cells injected in CD1 nude mouse assessed as growth delay at >1330 umol/kg, ip in DMSO; assay type: functional
Procedure, shortened: (§3)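 WiDr-NTRneo tumours (100% NTR+ve, or 1:9 NTR+ve:NTR-ve mixtures) in CD-1 nude mice, given a single i.p. dose at MTD. Read-out is median growth delay to 15 mm mean diameter, plus tumours not palpable 100 days after treatment. Aziridine given at 200 µmol/kg as positive control in every experiment.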

[21] = Stability in alpha MEM at 37 degC after 24 hrs; assay type: physicochemical; settings: read-out: Stability
Procedure, shortened: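 Percent parent compound remaining, by HPLC, after holding in α-MEM with 5% fetal calf serum at 37 °C for 24 h.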

WiDr [22] = test: Antitumor activity against human 100% WiDr NTRneo tumor cells injected in CD1 nude mouse assessed as growth delay at >1330 umol/kg, ip in DMSO; assay type: functional; procedure, shortened: as §3
WiDr [23] = test: Antitumor activity against human 100% WiDr NTRneo tumor cells injected in CD1 nude mouse assessed as growth delay at 562 umol/kg, ip in DMSO/PEG; assay type: functional; procedure, shortened: as §3
EMT6 [24] = test: Antitumor activity against mixed mouse EMT6/EMT6 NTRpuro cells injected in CD1 nude mouse assessed as cell kill at 1330 umol/kg, ip in DMSO/PEG after 18 hrs; assay type: functional
WiDr [25] = test: Antitumor activity against mixed human 10% WiDr NTRneo/ 90% WiDr tumor cells injected in CD1 nude mouse assessed as growth delay at 1330 umol/kg, ip in DMSO/PEG; assay type: functional; procedure, shortened: as §3
[26] = Solubility in alpha MEM; assay type: physicochemical
Procedure, shortened: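 Solubility (mM) in α-MEM with 5% fetal calf serum at ambient temperature, measured by HPLC.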

EMT6 [27] = test: Antitumor activity against mixed mouse EMT6/EMT6 NTRpuro cells injected in CD1 nude mouse assessed as cell kill at 2000 umol/kg, ip in DMSO after 18 hrs; assay type: functional
WiDr [28] = test: Antitumor activity against mixed human 10% WiDr NTRneo/ 90% WiDr tumor cells injected in CD1 nude mouse assessed as growth delay at 2000 umol/kg, ip in DMSO; assay type: functional
Procedure, shortened: (§4)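 WiDr tumors grown in CD-1 nude mice from stably NTR-transfected WiDr-NTRneo cells, either alone or mixed 1:9 with NTR-ve WiDr cells. Each mouse received a single i.p. dose. The read-out was median growth delay for tumors to reach an endpoint size of 15 mm mean diameter. Long-term controls were counted as tumors not palpable 100 days after treatment. The aziridine positive control was included in every experiment.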

WiDr [29] = test: Antitumor activity against human 100% WiDr NTRneo tumor cells injected in CD1 nude mouse assessed as growth delay at 2000 umol/kg, ip in DMSO; assay type: functional; procedure, shortened: as §4
[30] = Toxicity in ip dosed CD1 nude mouse in sodium acetate; assay type: organism-based; settings: in vivo; procedure, shortened: as §2
EMT6 [31] = test: Antitumor activity against mixed mouse EMT6/EMT6 NTRpuro cells injected in CD1 nude mouse assessed as cell kill at 300 umol/kg, ip in acetate after 18 hrs; assay type: functional
WiDr [32] = test: Antitumor activity against human 100% WiDr NTRneo tumor cells injected in CD1 nude mouse assessed as growth delay at 300 umol/kg, ip in acetate; assay type: functional; procedure, shortened: as §3
EMT6 [33] = test: Antitumor activity against mixed mouse EMT6/EMT6 NTRpuro cells injected in CD1 nude mouse assessed as cell kill at 237 umol/kg, ip in DMSO after 18 hrs; assay type: functional
[34] = Toxicity in ip dosed CD1 nude mouse in DMA/PEG; assay type: organism-based; settings: in vivo; procedure, shortened: as §2
EMT6 [35] = test: Antitumor activity against mixed mouse EMT6/EMT6 NTRpuro cells injected in CD1 nude mouse assessed as cell kill at 133 umol/kg, ip in DMA/PEG after 18 hrs; assay type: functional
EMT6 [36] = test: Antitumor activity against mixed mouse EMT6/EMT6 NTRpuro cells injected in CD1 nude mouse assessed as cell kill at 178 umol/kg, ip in DMSO/PEG after 18 hrs; assay type: functional
EMT6 [37] = test: Antitumor activity against mixed mouse EMT6/EMT6 NTRpuro cells injected in CD1 nude mouse assessed as cell kill at 560 umol/kg, ip in DMA/PEG after 18 hrs; assay type: functional
WiDr [38] = test: Antitumor activity against human 100% WiDr NTRneo tumor cells injected in CD1 nude mouse assessed as growth delay at 560 umol/kg, ip in DMA/PEG; assay type: functional; procedure, shortened: as §3
EMT6 [39] = test: Antitumor activity against mixed mouse EMT6/EMT6 NTRpuro cells injected in CD1 nude mouse assessed as cell kill at 237 umol/kg, ip in DMSO/PEG after 18 hrs; assay type: functional
WiDr [40] = test: Antitumor activity against human 100% WiDr NTRneo tumor cells injected in CD1 nude mouse assessed as growth delay at 237 umol/kg, ip in DMSO/PEG; assay type: functional; procedure, shortened: as §3

Row | Compound | logD [1] | IC50 (V79 [2]) [µM] | IC50 (V79 [3]) [µM] | Ratio IC50 (V79 [4]) | IC50 (EMT6 [5]) [µM] | IC50 (EMT6 [6]) [µM] | Ratio IC50 (EMT6 [7]) | IC50 (WiDr [8]) [µM] | IC50 (WiDr [9]) [µM] | Ratio IC50 (WiDr [10]) | IC50 [11] [µM] | Activity (V79 [12]) [µM] | IC50 [13] [µM] | Ratio IC50 [14] | Activity (V79 [15]) [µM] | Activity (V79 [16]) [µM] | MTD [17] [µmol/kg] | MTD [18] [µmol/kg] | remaining at 24 h [21] [%] | solubility [26] [µM] | further results
1 | NC(=O)c1cc(N(CCBr)CCBr)c([N+](=O)[O-])cc1[N+](=O)[O-] | 1.97 | 43 | 0.18 | 302 | 48 | 0.04 | 1110 | 40 | 0.22 | 174 | 58 | >50 | 0.33 | 211 | 3.3 | 4.6 | > 1330 | > 1330 | 98 | – | LCK (EMT6 [19]): 4.17; Activity (WiDr [20]): 20 days; Activity (WiDr [22]): >84 days; Activity (WiDr [23]): >84 days
2 | O=C(NCC(O)CO)c1cc(N(CCBr)CCBr)c([N+](=O)[O-])cc1[N+](=O)[O-] (stereo unspecified) | 1.25 | 275 | 0.34 | 828 | 132 | 0.08 | 1670 | 166 | 0.63 | 313 | 283 | 675 | 0.28 | 1050 | 18 | 98 | 1330 | – | 102 | 1700 (≈ 874 µg/mL) | LCK (EMT6 [24]): >3.36; Activity (WiDr [25]): 22 days
3 | CS(=O)(=O)OCCN(CCOS(C)(=O)=O)c1cc(C(N)=O)c([N+](=O)[O-])cc1[N+](=O)[O-] | -0.7 | 536 | 0.49 | 1200 | 189 | 0.32 | 755 | 24 | 0.67 | 55 | 226 | >300 | 1.2 | 220 | 13 | 152 | – | 2000 | – | – | LCK (EMT6 [27]): >2.6; Activity (WiDr [28]): 20 days; Activity (WiDr [29]): >82 days
4 | O=C(NCCN1CCOCC1)c1cc(N(CCCl)CCCl)c([N+](=O)[O-])cc1[N+](=O)[O-] | 1.6 | 201 | 130 | 1.6 | 242 | 30 | 8.9 | 243 | 149 | 1.7 | 383 | 3500 | 82 | 5 | 1500 | 3000 | – | – | 100 | 5200 (≈ 2410 µg/mL) | MTD [30]: 300 µmol/kg; LCK (EMT6 [31]): 0.07; Activity (WiDr [32]): 27 days
5 | NC(=O)c1cc(N(CCCl)CCBr)c([N+](=O)[O-])cc1[N+](=O)[O-] | 1.61 | 139 | 0.59 | 237 | 150 | 0.1 | 2190 | 150 | 0.69 | 236 | 226 | >300 | 0.84 | 280 | 3.4 | 8.2 | – | 237 | 62 | 630 (≈ 249 µg/mL) | LCK (EMT6 [33]): >3.02
6 | O=C(NCCO)c1cc(N(CCCl)CCCl)c([N+](=O)[O-])cc1[N+](=O)[O-] | 1.38 | 312 | 12 | 59 | 570 | 1.52 | 386 | 666 | 10 | 65 | 1250 | >1000 | 5.9 | 230 | 95 | 210 | – | – | – | 1000 (≈ 395 µg/mL) | MTD [34]: 133 µmol/kg; LCK (EMT6 [35]): >2.02
7 | O=C(NCCCO)c1cc(N(CCCl)CCCl)c([N+](=O)[O-])cc1[N+](=O)[O-] | 1.49 | 555 | 7.7 | 77 | 422 | 1.02 | 477 | 518 | 10 | 51 | 948 | 3300 | 6.5 | 146 | 95 | 150 | 178 | – | 108 | 4100 (≈ 1680 µg/mL) | LCK (EMT6 [36]): 0.44
8 | O=C(NCC(O)CO)c1cc(N(CCCl)CCCl)c([N+](=O)[O-])cc1[N+](=O)[O-] (stereo unspecified) | 0.93 | 1160 | 10 | 135 | 839 | 1.14 | 803 | 984 | 14 | 79 | 1710 | 3500 | 5.1 | 327 | 95 | 510 | – | – | 100 | 2900 (≈ 1230 µg/mL) | MTD [34]: 560 µmol/kg; LCK (EMT6 [37]): 1.49; Activity (WiDr [38]): 75 days
9 | O=C(NCC(O)CO)c1cc(N(CCI)CCI)c([N+](=O)[O-])cc1[N+](=O)[O-] (stereo unspecified) | 1.79 | 114 | 1 | 100 | 58 | 0.12 | 482 | 64 | 0.82 | 90 | 97 | 245 | 0.56 | 172 | 12.5 | 54 | 237 | – | 90 | 960 (≈ 584 µg/mL) | LCK (EMT6 [39]): 0.54; Activity (WiDr [40]): 37 days
